Screening data as filed in PubChem BioAssay.
This is a sample that favours compounds with a hit; in the whole collection about 4.6% have one here.
CHO parental Ca – ATP-evoked calcium signal inhibitors, parental CHO, primary screen, counter-screen for OX1R antagonist project, cell-based, fluorescence, Fluo-8 calcium dye. inhibition, % at 5.6 µM. parental CHO-K1, ATP-induced calcium, Fluo-8 fluorescence. hit rate 0.63% among 330,000. AID 463079, 2010;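 active means inhibition above that plate's mean sample inhibition plus 3 SD, cut at about 26% in these data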
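Test system: untransfected parental CHO cell line. Compound: one dose, 5.6 µM nominal. Detection: intracellular calcium via Fluo-8 no-wash fluorescent dye. Measure: % inhibition. Benchmarks: ATP-challenged DMSO wells low, unchallenged DMSO wells high.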
TAAR1 antagonist – human TAAR1 antagonists, primary screen, Fluo-8 calcium fluorescence, CHO RD-HGA16 cells; Trace amine-associated receptor 1 (Homo sapiens), Q96RJ0; antagonist; inhibition, % at 3 µM; hit rate 1.5% among 360,000; AID 624466, 2012;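 active means inhibition above a per-plate cutoff, the mean inhibition of test compounds on that plate plus 3 SD, cut at about 49% in these data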
Target sequence (Q96RJ0 whole entry, looked up): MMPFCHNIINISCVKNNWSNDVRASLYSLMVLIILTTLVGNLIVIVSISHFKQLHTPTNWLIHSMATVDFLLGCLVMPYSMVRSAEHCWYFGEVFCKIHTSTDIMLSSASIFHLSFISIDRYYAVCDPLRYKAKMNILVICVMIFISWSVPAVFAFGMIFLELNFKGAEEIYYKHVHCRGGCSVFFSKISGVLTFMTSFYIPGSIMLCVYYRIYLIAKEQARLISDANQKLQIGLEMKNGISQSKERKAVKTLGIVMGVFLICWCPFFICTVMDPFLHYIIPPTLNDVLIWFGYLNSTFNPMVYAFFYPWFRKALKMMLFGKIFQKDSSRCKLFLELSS
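Test system: RD-HGA16 CHO cells with stable hTAAR1 and Gα16 / Probe or stimulus: EC80 β-phenethylamine stimulus / Times: seeding 17-24 h prior, 75-min 37 °C, 30-min RT dye loading / Detection: Fluo-8 calcium-sensitive fluorescence / Read-out basis: % inhibition scaled between DMSO and EC80 PEA controls / Repeats: singlicate, one well per test compound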
GPR7 antag – GPR7 receptor antagonists, primary screen, cell-based, fluorescence, single concentration; Neuropeptides B/W receptor type 1 (Homo sapiens), P48145; GPR7-expressing cells, fluorescence antagonist assay; inhibition, % at 4.4 µM; hit rate 1.1% among 290,000; AID 1861, 2009; in the data active means inhibition above about 16%, passing the limit was not always enough;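 further: cells stimulated with the agonist NPW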
OX1R antag-1 – antagonists of human orexin 1 receptor (OX1R) | Orexin/Hypocretin receptor type 1 (Homo sapiens), O43613 | OX1R-expressing cells, FRET antagonist read-out | inhibition, % at 6.6 µM | hit rate 1.8% among 330,000 | AID 485270, 2010; in the data active means inhibition mostly above about 38%, no sharp cut-off; inactive means mostly below about 40%
TAAR1 agonist – human TAAR1 agonists, primary screen, Fluo-8 calcium fluorescence, CHO RD-HGA16 cells; hit rate 0.99% among 360,000; activation, % at 3 µM; Trace amine-associated receptor 1 (Homo sapiens), Q96RJ0; vehicle wells 0%, saturating PEA agonist 100%;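 active means activation above the mean activation of all test compounds in the run plus 3 SD, cut at about 38% in these data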
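Repeats: no replicates (n 1) | Material: CHO-derived RD-HGA16 cells with stable Gα16 and human TAAR1 | Technique: Kinetic Fluo-8 calcium fluorescence | Schedule: 17-24 h seeding, 75 min 37 °C dye, 30 min RT | Evaluation: % activation from peak over basal fluorescence ratio, DMSO-to-PEA scaled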
OX1R antag-2 – OX1R (HCRTR1) antagonists, primary screen, fluorescence, CHO/OX1R cells, Fluo-8 calcium, orexin A | Fluo-8 calcium fluorescence | inhibition, % at 5 µM | hit rate 0.43% among 330,000 | AID 434989, 2010;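 active means inhibition above its plate's threshold, mean inhibition of all tested compounds on the plate plus 3 SD, cut at about 37% in these data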
GPR7 antag conf – GPR7 receptor antagonists, confirmation, cell-based, fluorescence, single concentration; shares compounds with GPR7 antag; GPR7-expressing cells, calcium fluorescence antagonist mode; inhibition, % at 4.4 µM; hit rate 52% among 2,400; AID 1952, 2009; in the data active means inhibition above about 24%;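 further: stimulated with the GPR7 agonist NPW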
MCHR1 antag – MCHR1 antagonists in cells, counter-screen for GPR7 antagonist project, cell-based, fluorescence, human; shares compounds with GPR7 antag; MCHR1-expressing cells, fluorescence antagonist assay; inhibition, % at 4.4 µM; hit rate 62% among 2,400; AID 2148, 2009; in the data active means inhibition above about 22%
Hits are given with their value; - = inactive; . = not tested or not shown.

SMILES	CHO parental Ca	TAAR1 antagonist	GPR7 antag	OX1R antag-1	TAAR1 agonist	OX1R antag-2	GPR7 antag conf	MCHR1 antag
COc1ccc(C2=NN(c3ccccc3)C(=O)/C2=C\c2ccc(O)c(OC)c2)cc1	-	-	30	-	-	-	-	26
O=C(c1ccc2c(c1)OCO2)N(CC1CCCO1)C1(C(=O)NC2CCCC2)CCCCC1 (configuration not stated)	-	-	31.6	-	-	-	30.8	-
CS(=O)(=O)N(Cc1ccccc1)c1ccc(C(=O)N2CCN(c3cccc(Cl)c3)CC2)cc1	-	.	23.9	-	.	-	36.4	70.0
COc1cccc2cc(-c3cn4cccc(C)c4n3)c(=O)oc12	-	-	-	-	-	-	.	.
COc1ccc(Cl)cc1NS(=O)(=O)c1cc(Br)cnc1N	-	-	-	-	-	-	.	.
COC(=O)[C@@]1(Cc2ccc(OC)cc2)[C@H]2c3cc(C(=O)N4CCCC4)n(Cc4ccc(OC)c(OC)c4)c3C[C@H]2CN1C(=O)c1ccccc1	.	-	-	.	-	.	.	.
COCCNc1cnn(-c2ccccc2)c(=O)c1Cl	-	-	24	-	-	-	-	-
Cc1cc(C[n+]2cc(Br)ccc2N)c2ncccc2c1	-	-	30	-	-	-	29	-
O=C(Nc1cccc2ccccc12)c1ccc([N+](=O)[O-])cc1	-	-	42	-	-	-	-	-
C=CCNc1oc(COc2ccc(C)cc2)nc1C#N	-	-	24.2	-	-	-	-	-
CC(CC(=O)NC1CCCC1)c1ccccc1 (configuration not stated)	-	-	34	-	-	-	-	-
Cc1ccc(Cl)cc1N(C)C(=O)Cn1ncc2c([nH]c3ccccc32)c1=O	-	-	-	-	-	-	.	.
CCOC(=O)C1C(c2ccccc2)C(C(=O)OCC)S(=O)(=O)C(CCN(CC)CC)S1(=O)=O (configuration not stated)	-	-	-	-	-	-	.	.
CCCSc1ccc2nc(-c3ccccc3)cn2c1	-	-	-	-	-	-	.	.
Cc1cccc(C)c1N(CC(O)Cn1c2ccccc2c2ccccc21)S(C)(=O)=O (configuration not stated)	-	-	29	-	-	-	37	36
CC1CN(C(=S)NC(=O)c2ccccc2)CC(C)O1 (configuration not stated)	-	-	-	-	-	-	.	.
Cc1cccc(C(=O)N2c3ccccc3C(=O)OC2c2ccc3c(c2)OCO3)c1 (configuration not stated)	-	-	-	-	-	-	.	.
O=[N+]([O-])c1ccc(NC(=S)NCCc2ccc(F)cc2)cc1	34	-	33	65	-	48	75	67
CCC[C@H]1CN(c2ccc(Br)cc2)C(=O)[C@@H]1CC(=O)NC	.	-	.	.	-	.	.	.
O=C(c1cccs1)N1CCC(c2ccccc2)C1 (configuration not stated)	-	-	21.0	-	-	-	-	-
O=C(NC1CCSc2ccccc21)c1cccc(Br)c1 (configuration not stated)	-	-	27	-	-	-	-	-
O=C(c1ccccc1)C1CCN(C(=O)c2cccs2)CC1	-	-	-	-	-	-	.	.
Cc1ccc(S(=O)(=O)N(C)c2ccc(C(=O)NC3CCCCC3)cc2)cc1	.	-	.	.	-	.	.	.
COc1ccc([N+](=O)[O-])cc1N(CC(O)CN(CC(C)C)CC(C)C)S(=O)(=O)c1ccccc1 (configuration not stated)	-	-	34.3	-	-	-	45.1	54.5
